This note sets out measurements from ChEMBL document CHEMBL2157873, “Development and characterization of endocannabinoid hydrolases FAAH and MAGL inhibitors bearing a benzotriazol-1-yl carboxamide scaffold” (Bioorg Med Chem, 2012).

The target in experiment [1] is Monoglyceride lipase (Homo sapiens) (UniProt Q99685). Nature of the experiment: Ratio of JZL184 IC50 to compound IC50 for human MAGL.
Experiment [2] has as its target T1, Monoglyceride lipase (Homo sapiens) (UniProt Q99685).
T1 sequence (whole entry): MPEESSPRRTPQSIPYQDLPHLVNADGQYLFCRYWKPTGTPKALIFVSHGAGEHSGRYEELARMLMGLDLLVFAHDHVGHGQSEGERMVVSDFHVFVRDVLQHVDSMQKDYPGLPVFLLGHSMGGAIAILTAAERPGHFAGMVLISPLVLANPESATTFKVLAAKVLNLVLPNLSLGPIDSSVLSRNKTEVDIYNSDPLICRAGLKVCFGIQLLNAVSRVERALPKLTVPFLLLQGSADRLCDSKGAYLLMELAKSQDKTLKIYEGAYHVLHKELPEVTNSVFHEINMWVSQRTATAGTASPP
Nature of the experiment: Ratio of Kinact to Ki for human MAGL using p-nitrophenylpropionate as substrate. An outline of the steps: (§1)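 MAGL (3 ng; Tris 50 mM, LDAO 0.1%, pH 8.0) added to p-nitrophenylpropionate (1.25 mM) plus inhibitor at various concentrations, both in DMSO. […] Done four times in quadruplicate.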

The species entered for a further experiment is Homo sapiens. Nature of the experiment: Selectivity ratio of IC50 for human recombinant FAAH to IC50 for human MAGL. An outline of the steps: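 Selectivity calculated as IC50 for human FAAH divided by IC50 for human MAGL. Both IC50 values from radiometric hydrolysis assays: [3H]-AEA with MBP-fused FAAH and [3H]-2-OG with pure MAGL. Each assay had 30 min inhibitor preincubation. Means of three independent experiments in duplicate.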

Experiment [3] addresses T2, Fatty-acid amide hydrolase 1 (Homo sapiens, UniProt O00519).
T2 sequence (O00519 whole entry): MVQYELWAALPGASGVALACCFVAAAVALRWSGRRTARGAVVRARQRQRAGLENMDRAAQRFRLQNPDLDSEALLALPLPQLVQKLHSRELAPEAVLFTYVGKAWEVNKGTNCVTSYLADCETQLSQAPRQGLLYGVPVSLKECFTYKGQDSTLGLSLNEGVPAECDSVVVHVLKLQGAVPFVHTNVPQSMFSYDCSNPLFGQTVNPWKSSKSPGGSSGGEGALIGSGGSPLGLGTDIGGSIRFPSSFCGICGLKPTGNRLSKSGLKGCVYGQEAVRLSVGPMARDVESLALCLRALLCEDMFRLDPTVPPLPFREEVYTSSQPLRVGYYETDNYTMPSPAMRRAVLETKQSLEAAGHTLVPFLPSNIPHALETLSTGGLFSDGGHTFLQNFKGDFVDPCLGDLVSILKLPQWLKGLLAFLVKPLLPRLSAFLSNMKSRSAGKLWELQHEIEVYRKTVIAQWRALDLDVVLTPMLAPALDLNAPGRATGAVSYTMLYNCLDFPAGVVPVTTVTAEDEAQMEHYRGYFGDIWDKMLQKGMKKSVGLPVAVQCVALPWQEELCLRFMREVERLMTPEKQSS
Nature of the experiment: Inhibition of human recombinant FAAH assessed as [3H]-AEA hydrolysis preincubated for 30 mins […] measured after 10 mins by liquid scintillation counting. The gist of the method: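 Human FAAH fused to maltose-binding protein, preincubated 30 min at 22 °C with inhibitor at various concentrations (Tris 10 mM, EDTA 1 mM, pH 8.0, inhibitor in DMSO). [3H]-anandamide (50,000 dpm) added, 10 min at 37 °C. Stopped with cold methanol/chloroform (1:1), aqueous-phase radioactivity by scintillation, blank subtracted, percent of control fitted as dose-response. Three independent experiments in duplicate.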

The target of experiment [4] is T1, Monoglyceride lipase (Homo sapiens). Nature of the experiment: Irreversible inhibition of human MAGL assessed as [3H]-2-OG hydrolysis preincubated for 30 mins before [3H]-2-OG addition measured at 10^-8 M to 10^-9 M measured after 300 fold dilution rapid dilution assay. An outline of the steps: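 Human MAGL (800 ng in Tris 50 mM, BSA 0.15%, pH 8.0) incubated 30 min at room temperature with inhibitor at 10^-8 or 10^-9 M in the mixture (DMSO). Diluted 300-fold in buffer, 15 min incubation, then [3H]-2-OG hydrolase activity read on an aliquot holding 10 ng enzyme by the standard radiometric method. Performed two times in triplicate.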

Experiment [5] has the same target. Nature of the experiment: Ratio of JZL184 IC50 to compound IC50 for human MAGL.
Experiment [6] concerns the target T3, Monoglyceride lipase (Homo sapiens, UniProt Q99685).
T3 sequence (Q99685 whole entry): T1 sequence (whole entry)
Nature of the experiment: Irreversible inhibition of human MAGL using p-nitrophenylpropionate as substrate. An outline of the steps:
as §1

The target in experiment [7] is T3, Monoglyceride lipase. Nature of the experiment: Inhibition of human MAGL assessed as [3H]-2-OG hydrolysis preincubated for 30 mins before [3H]-2-OG addition measured after 10 mins by liquid scintillation counting. An outline of the steps: (§2)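 [3H]-2-oleoylglycerol then added at 10 µM final. Stopped with methanol-chloroform (1:1), centrifuged 5 min at 700 g, aqueous-phase radioactivity read by liquid scintillation, no-enzyme blank subtracted. Means of three independent experiments in duplicate.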

For experiment [8], the target named is T3, Monoglyceride lipase. Nature of the experiment: Inhibition of MAGL. An outline of the steps:
as §2

Experiment [9] addresses T2, Fatty-acid amide hydrolase 1. Nature of the experiment: Inhibition of FAAH. An outline of the steps:
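Human FAAH fused to maltose-binding protein, preincubated 30 min at 22 °C with inhibitor (various concentrations, in DMSO) in Tris 10 mM, EDTA 1 mM, pH 8.0. [³H]-anandamide substrate added, then 10 min at 37 °C. Stopped with cold methanol/chloroform (1:1). Aqueous-phase radioactivity counted by liquid scintillation, with the no-enzyme blank subtracted. Activity taken as percent of control; IC50 from dose-response curves; three independent experiments in duplicate.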

The structures appear in SMILES notation. The source made the active and inactive calls. No cut-off for these calls is given here.

One may read the IC50 as the midpoint of a concentration-inhibition curve. Turning to `O=C(N1CCN(C(c2ccccc2)c2ccccc2)CC1)n1nnc2ccccc21`, the Ratio IC50 came out at 70 in [1], 1040 in the experiment listed under Homo sapiens and 70 in [5]. For the same molecule, the Ratio in experiment [2] was found to be 208000. The IC50 in [3] is 562 nM; at Monoglyceride lipase [7], 0.54 nM. The inhibition entry in experiment [4] was “Active”. On Monoglyceride lipase [6], this molecule registered a Ki of 75.7 nM.
`O=C(N1CCN(C(c2ccccc2)c2ccccc2)CC1)n1nnc2ncccc21`: at Monoglyceride lipase [8], the concentration for half-maximal inhibition (IC50) stood at 4 nM.
`O=C(Oc1ccc([N+](=O)[O-])cc1)N1CCC(C(O)(c2ccc3c(c2)OCO3)c2ccc3c(c2)OCO3)CC1`: the half-inhibitory concentration (IC50) in experiment [9] is 4690 nM; in experiment [3], 36300 nM.
